# Bioassay records as filed in PubChem BioAssay.
# Most compounds without a hit are left out; they make up all but 2.2% or so of the library.
# GPR7 antagonist: GPR7 receptor antagonists, primary screen, cell-based, fluorescence, single concentration; inhibition, % at 4.4 µM; AID 1861, 2009; Neuropeptides B/W receptor type 1 (Homo sapiens), P48145; GPR7-expressing cells, fluorescence antagonist assay; actives 1.1% (n = 290,000); in the data active = inhibition above about 16%, passing the limit was not always enough;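 note: cells stimulated with the agonist NPW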
# GRK2 inh: compounds blocking aptamer binding on GRK2 – biochemical, human GRK2, bead flow cytometry, HTS, primary screen. Beta-adrenergic receptor kinase 1 (Homo sapiens), P25098. FAM-aptamer displacement from GRK2. inhibition of aptamer binding, % at 10 µM. actives 0.59% (n = 330,000). AID 488847, 2010;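 active = inhibition of aptamer binding above 40%, roughly 3 SD of noise, on plates passing a quality check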;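 note: median bead fluorescence of bound FAM aptamer so fluorescent compounds give negative values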
# NS3 helicase inh: inhibitors of HCV NS3 helicase, primary screen, biochemical, Cy5 molecular beacon fluorescence. inhibition, % at 10.9 µM. NS3 helicase DNA unwinding. Hepatitis C virus NS3 helicase. actives 0.56% (n = 290,000). AID 1800, 2009;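 active = inhibition above the mean of all tested compounds plus 3 SD, set per campaign, cut at about 35% in these data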
#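 Material: hepatitis C virus NS3 helicase domain fragment enzyme; measured by: Cy5 fluorescence, 0 and 60 min reads; control set: DMSO and thioflavine S; incubation: 60 min unwinding reaction at 25 °C after ATP addition; read-out basis: % inhibition from 60/0 min fluorescence ratio, DMSO 0%, thioflavine S 100%; repeats: singlicate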
# core dimer inh: inhibitors of HCV core protein dimerization, primary screen, biochemical, TR-FRET, high-throughput; TR-FRET GST/Flag-core106 dimerization, 1536-well; inhibition, % at 5 µM; actives 0.33% (n = 300,000); AID 1899, 2009;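 active = inhibition above the mean of all tested compounds plus 3 SD, set per screening campaign, cut at about 45% in these data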
#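 test system = GST/Flag-tagged HCV core106 proteins | probe or stimulus = Eu donor and XL665 acceptor anti-tag antibodies | times = compound-protein-antibody incubation 4 h at 22.5 °C | signal = TR-FRET, excitation 340 nm, emission 617 and 671 nm | measure = percent inhibition of core106 dimerization signal | controls = wells lacking GST-core106 and wells with excess unlabelled core106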
# DAGLB inhibitor: DAGLB lipase inhibitors, primary screen, biochemical, fluorescence, HTS | HEK293T DAGLB membrane lysate, EnzChek fluorogenic substrate | inhibition, % at 5.17 µM | actives 0.059% (n = 340,000); in the data active = inhibition above about 34%
# Target sequence (Q8NCG7 whole entry, looked up): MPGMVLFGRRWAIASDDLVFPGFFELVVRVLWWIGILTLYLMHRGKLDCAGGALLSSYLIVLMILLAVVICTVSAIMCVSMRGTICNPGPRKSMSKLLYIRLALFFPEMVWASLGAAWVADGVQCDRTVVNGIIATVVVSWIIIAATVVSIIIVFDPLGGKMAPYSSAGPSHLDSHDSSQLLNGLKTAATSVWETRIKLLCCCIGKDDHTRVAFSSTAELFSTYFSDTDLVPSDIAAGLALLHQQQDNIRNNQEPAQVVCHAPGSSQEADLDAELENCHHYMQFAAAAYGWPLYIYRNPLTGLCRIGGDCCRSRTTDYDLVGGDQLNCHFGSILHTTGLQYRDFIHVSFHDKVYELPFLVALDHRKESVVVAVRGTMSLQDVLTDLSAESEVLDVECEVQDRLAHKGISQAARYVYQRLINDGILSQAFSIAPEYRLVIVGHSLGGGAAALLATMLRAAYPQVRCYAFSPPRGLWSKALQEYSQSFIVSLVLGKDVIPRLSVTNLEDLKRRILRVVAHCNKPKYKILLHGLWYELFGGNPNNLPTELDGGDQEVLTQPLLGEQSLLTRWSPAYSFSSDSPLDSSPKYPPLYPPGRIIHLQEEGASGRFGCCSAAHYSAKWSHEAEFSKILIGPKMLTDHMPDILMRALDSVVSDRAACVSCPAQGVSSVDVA
# FID counter: compounds displacing fluorescent DNA intercalator, primary screen, artefact control for HCV NS3 helicase inhibitor project, biochemical, FID fluorescence; actives 0.17% (n = 290,000); DNA fluorescent intercalator displacement; inhibition, % at 7.9 µM; AID 1845, 2009; in the data active = inhibition above about 37%;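 note: higher means more ethidium bromide displaced from hairpin DNA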
# GRK2 CP1: GRK2 aptamer-displacing inhibitors, retest, confirmation, biochemical, cherry pick 1, bead flow cytometry; shares compounds with GRK2 inh; bead-bound GRK2, FAM-aptamer displacement; aptamer displacement, % at 10 µM; actives 4% (n = 2,000); AID 504451, 2011;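 active = aptamer displacement above 40%, near three times the noise of non-fluorescent compounds, on plates passing quality checks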;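 note: negative values mostly reflect intrinsic compound fluorescence rather than true enhancement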
# FAM quench CP1: counter-screen for GRK2 aptamer inhibitors: fluorescent aptamer quenchers. fluorescence response (% of DMSO), % at 10 µM. shares compounds with GRK2 inh. AID 504580. Carboxyfluorescein RNA aptamer on beads, flow cytometry quenching; stronger effect = lower value. 2,000 tested, under 10 active;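 active = compounds that quench the bead-bound fluorescent RNA probe, cutting fluorescence to under half of the solvent control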;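 note: counterscreen run without GRK2 so only probe quenching by compound is measured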
# GRK2 CP2: GRK2 aptamer-displacing inhibitors, hit retest, confirmation, biochemical, cherry pick 2, bead flow cytometry; shares compounds with GRK2 inh; AID 504782, 2011; bead-bound GRK2, FAM-aptamer displacement; 360 tested, under 10 active; inhibition of aptamer binding, % at 10 µM;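 active = inhibition of aptamer binding above 40%, about triple the noise seen with nonglowing compounds, on plates passing quality control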;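 note: negative values mostly come from compounds that fluoresce themselves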
# FAM quench CP2: quenches fluorescent RNA aptamer, GRK2 hit artifact; shares compounds with GRK2 inh; carboxyfluorescein RNA aptamer beads, flow cytometry quenching; stronger effect = lower value; fluorescence response vs DMSO, % at 10 µM; 360 tested, under 10 active; AID 588494;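 active = response vs DMSO under 50%, meaning signal dropped by over half, treated as fluorescence quencher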;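 note: labelled aptamer on streptavidin beads without GRK2 as a quench counter-screen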
# A number is an active result; n = inactive; x = no result given.
SMILES,GPR7 antagonist,GRK2 inh,NS3 helicase inh,core dimer inh,DAGLB inhibitor,FID counter,GRK2 CP1,FAM quench CP1,others
CC1CN(S(=O)(=O)c2cccc(C(=O)NCc3ccco3)c2)CC(C)O1 (centres undefined),x,n,x,x,n,x,x,x,
C[C@@H]1CN([C@H](C)CO)C(=O)CCCn2cc(nn2)CO[C@H]1CN(C)S(=O)(=O)c1ccccc1C#N,x,x,x,x,n,x,x,x,
Cc1ccc(N(CC(=O)Nc2ccccc2-c2ccccc2)S(=O)(=O)c2ccccc2)c(C)c1,n,n,n,n,n,n,n,n,
Cc1ccc(NC(=O)c2cc(S(=O)(=O)N3CCCCC3)ccc2N2CCOCC2)c(C)c1,x,x,x,x,n,x,x,x,
Cc1c(C(=O)Nc2ccc3c(c2)OCCO3)cnn1C,n,n,n,n,n,n,x,x,
C=CCN1C(=O)c2ccc(C(=O)N(CCC)CC(=O)Nc3ccccc3C)cc2C1=O,x,99.0,x,n,n,x,n,n,
CCOc1ccc(NC(=O)CC2C(=O)N(CC)C(=S)N2CCNC(C)=O)cc1 (centres undefined),n,70.0,n,n,n,n,x,x,GRK2 CP2=n;FAM quench CP2=n
COc1ccccc1NC(=O)c1ccccc1C(=O)Nc1ccccc1OC,n,54,n,n,n,n,x,x,GRK2 CP2=n;FAM quench CP2=n
COc1cccc(CN2CC(C(=O)NCCN3CCOC3=O)CCC2=O)c1 (centres undefined),n,n,n,n,n,n,x,x,
COC(=O)C(C)n1cnc2c(nnn2-c2ccccc2)c1=O (centres undefined),n,n,n,n,n,n,x,x,
C=C(C)CSc1nc2sc3c(c2c(=O)n1-c1ccccc1)CCN(C)C3,n,n,n,n,n,n,n,n,
CCOC(=O)Nc1ccc2c(c1)nc(CN1CCN(C(C)=O)CC1)n2C,n,68.0,n,n,n,n,n,n,
CCOc1cc(N2CCOCC2)c(OCC)cc1NC(=O)c1cccc(S(=O)(=O)N2CCOCC2)c1,x,n,x,x,n,x,n,n,
CCCn1c2ccccc2c2cn[nH]c(=O)c21,n,n,n,n,n,n,n,n,
O=C1CC(N2CCN(c3ccccc3)CC2)C(=O)N1c1cccc(Cl)c1 (centres undefined),n,43,n,n,n,n,n,n,
CCCN(CCC)S(=O)(=O)c1ccc(C(=O)NCc2ccco2)cc1,n,64,n,n,n,n,n,n,
O=C(NC1CCCCC1)c1cc(S(=O)(=O)N2CCCCC2)ccc1N1CCOCC1,x,42.0,x,x,n,x,n,n,
Cc1cc2c(cc1S(=O)(=O)N1CCc3ccccc31)NC(=O)CO2,n,73,n,n,n,n,n,n,
Cc1ccc(O)c(C(=O)c2cnc3c(c2)CN(CCC(C)C)C(=O)N3)c1,n,43,n,n,n,n,n,n,
Cc1ccccc1CNS(=O)(=O)c1csc(C(N)=O)c1,n,n,n,n,n,n,x,x,
CCN(CC)CCOc1ccc(C=NNc2nc3c([nH]2)c(=O)n(C)c(=O)n3C)cc1,x,x,x,x,n,x,x,x,
O=C(COC(=O)c1cccc(OC(F)F)c1)Nc1ncccn1,x,n,x,x,n,x,n,n,
CCOc1ccc2nc(NS(=O)(=O)c3ccc4c(c3)n(C)c(=O)n4C)sc2c1,n,61.0,n,n,n,n,n,n,
COc1cc(NC(=O)CN2CCN(C(=O)c3ccco3)CC2)c(C)cc1[N+](=O)[O-],x,x,x,x,n,x,x,x,
O=C(CSc1ccsc1[N+](=O)[O-])N1CCN(c2ccccc2)CC1,n,n,n,n,n,n,x,x,
SMILES,GPR7 antagonist,GRK2 inh,NS3 helicase inh,core dimer inh,DAGLB inhibitor,FID counter,GRK2 CP1,FAM quench CP1,others
Cc1cc(C(F)(F)F)nc(SCC(=O)NC2CC3CCC2C3)n1 (centres undefined),n,53,n,n,n,n,n,n,
Cc1c(NS(=O)(=O)c2ccc3[nH]c(=O)[nH]c3c2)c(=O)n(-c2ccccc2)n1C,n,75,n,n,n,n,n,n,
CCOc1cc(N2CCOCC2)c(OCC)cc1NC(=O)c1cc(S(=O)(=O)N2CCOCC2)ccc1F,x,n,x,x,n,x,n,n,
Cc1[nH]c(-c2ccc(F)cc2)cc1C(=O)N1CCN(c2cccc(Cl)c2)CC1,n,n,n,x,n,n,x,x,
COc1cccc(CNc2ccc3[nH]c(=O)[nH]c3c2)c1OCc1ccccc1F,n,91,n,n,n,n,n,n,
Cc1cc(NC(=O)COC(=O)c2ccc([N+](=O)[O-])cc2Cl)no1,x,n,x,x,n,x,x,x,
CCn1c2ccccc2n2c(=O)c(=O)n(CC(=O)Nc3ccc(C(C)C)cc3)nc12,n,n,n,n,n,n,x,x,
CCc1ccc(NC(=O)c2cc(S(=O)(=O)N3CCCC3)ccc2F)cc1,x,x,x,x,n,x,x,x,
CCOC(=O)c1c(O)cc(C)[nH]c1=O,n,n,n,n,n,n,x,x,
COc1ccc(C(=O)C[n+]2cc(Br)cc3ccccc32)cc1[N+](=O)[O-],n,n,n,n,n,n,x,x,
OC(CNC1CCCCCC1)COc1cccc2ccccc12 (centres undefined),n,52,n,n,n,n,n,n,
Cc1cccc(N2C(=NC(=O)c3ccccc3)SC3CS(=O)(=O)CC32)c1 (centres undefined),n,n,n,n,n,n,x,x,
Cc1ccc(-n2c(C)cc(C3=NNC(=NC4CC4)SC3)c2C)cc1C,n,n,n,n,n,n,x,x,
Nc1c(C(=O)NCc2cccs2)nnn1CC(=O)Nc1cccc(Cl)c1,n,42.0,n,n,n,n,x,x,GRK2 CP2=n;FAM quench CP2=n
Cc1ccnc(OC(C(=O)O)C(OCCc2ccccc2)(c2ccccc2)c2ccccc2)n1 (centres undefined),n,n,n,n,n,n,x,x,
CN(C)c1ccc(C(=O)c2ccccc2)cc1,n,n,n,n,n,n,x,x,
O=C(C[n+]1ccc2ccccc2c1)c1cccc2ccccc12,n,n,n,n,n,n,x,x,
O=C(O)CCn1cc(-c2ccc(F)cc2)nc1-c1ccncc1,x,n,x,n,n,x,n,n,
COc1cccc(OC(=O)c2ccccc2)c1OC(=O)c1ccccc1,x,x,x,x,n,x,x,x,
